Activity calls are given as the source filed them. The rule behind the calls is not given here.

For experiment [1], the target named is Botulinum neurotoxin type A (Clostridium botulinum) (UniProt P0DPI0). Description: Inhibition of Clostridium botulinum recombinant neurotoxin A light chain using SNAPtide as substrate at 10 uM after 1 hr by FRET assay relative to control. A digest of the protocol:
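Single-point FRET at 10 μM ligand: 10 nM light chain, 8 μM SNAPtide, pH 8.2, 37 °C, 1 h incubation, triplicate. Cleavage read at ex 490/em 523 nm. Percent inhibition calculated against uninhibited cleavage at the same substrate and enzyme levels.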

Experiment [2] has the same target. Put plainly: Binding affinity to nonactivated whole Clostridium botulinum biotinylated neurotoxin A in streptavidin-coated magnetic beads at 10 uM after 1 hr by fluorescence intensity assay relative to control.
The target in experiment [3] is Botulinum neurotoxin type A (Clostridium botulinum, UniProt P0DPI0). Description: Inhibition of Clostridium botulinum recombinant neurotoxin A light chain using SNAPtide as substrate after 1 hr by FRET assay. A digest of the protocol:
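IC50 from a FRET dose-response: 10 nM light chain preincubated 30 min with inhibitor at 37 °C before adding SNAPtide (8 μM final). Fluorescence read at ex 490/em 523 nm and expressed relative to uninhibited cleavage. Triplicate wells with DMSO controls. IC50 from four-parameter nonlinear regression over two independent experiments.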

Experiment [4] concerns the target Botulinum neurotoxin type A (Clostridium botulinum) (UniProt P0DPI0). Put plainly: Binding affinity to Clostridium botulinum recombinant biotinylated neurotoxin A light chain incubated for 15 mins by scintillation proximity assay. In a few lines: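 Scintillation proximity binding: [3H]paclitaxel at each concentration incubated with 7 nM biotinylated light chain for 15 min at room temperature. Streptavidin-coated polyvinyltoluene SPA beads (2 mg/mL) then added. Run in triplicate, read at 1 h intervals by scintillation counting. Counts corrected for nonspecific binding/nonproximity effects.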

The target is the same in experiment [5]. Description: Binding affinity to nonactivated whole Clostridium botulinum biotinylated neurotoxin A in streptavidin-coated magnetic beads using [14C] labeled compound at 50 uM relative to control.
The target is the same in experiment [6]. Put plainly: Binding affinity to nonactivated whole Clostridium botulinum biotinylated neurotoxin A in streptavidin-coated magnetic beads using [14C] labeled compound at 25 uM relative to control.
Experiment [7] has the same target. Put plainly: Binding affinity to nonactivated whole Clostridium botulinum biotinylated neurotoxin A in streptavidin-coated magnetic beads using [14C] labeled compound at 10 uM relative to control.

Botulinum neurotoxin type A (Clostridium botulinum), sequence (P0DPI0 2-448 limits assumed): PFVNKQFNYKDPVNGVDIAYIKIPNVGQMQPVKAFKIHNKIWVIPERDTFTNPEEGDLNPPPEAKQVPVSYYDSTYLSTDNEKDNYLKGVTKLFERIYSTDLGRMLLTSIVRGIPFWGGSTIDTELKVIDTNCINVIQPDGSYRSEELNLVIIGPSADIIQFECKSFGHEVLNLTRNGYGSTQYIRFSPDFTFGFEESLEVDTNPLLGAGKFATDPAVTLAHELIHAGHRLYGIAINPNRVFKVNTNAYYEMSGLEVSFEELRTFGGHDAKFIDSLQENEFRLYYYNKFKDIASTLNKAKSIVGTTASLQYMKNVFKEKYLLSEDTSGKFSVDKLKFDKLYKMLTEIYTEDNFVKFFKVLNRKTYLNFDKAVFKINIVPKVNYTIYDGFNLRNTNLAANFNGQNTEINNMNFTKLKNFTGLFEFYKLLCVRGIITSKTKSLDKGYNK
Botulinum neurotoxin type A, sequence (P0DPI0 2-448 limits assumed): as above

In the case of `Nc1nc(N)c2nc(CNc3ccc(C(=O)N[C@@H](CCC(=O)O)C(=O)O)cc3)cnc2n1`, in experiment [1], the inhibition worked out at 11%.

`CC(=O)O[C@H]1C(=O)[C@]2(C)[C@@H](OC(=O)CCNC(=O)c3ccc(-c4c5cc(F)c(=O)cc-5oc5cc(O)c(F)cc45)c(C(=O)O)c3)C[C@H]3OC[C@@]3(OC(C)=O)[C@H]2[C@H](OC(=O)c2ccccc2)[C@]2(O)C[C@H](OC(=O)[C@H](O)[C@@H](NC(=O)c3ccccc3)c3ccccc3)C(C)=C1C2(C)C` came in with an Activity in experiment [2] of 4%.

For `CC(=O)O[C@H]1C(=O)[C@@]2(C)[C@H]([C@H](OC(=O)c3ccccc3)[C@]3(O)C[C@H](OC(=O)[C@H](O)[C@@H](NC(=O)c4ccccc4)c4ccccc4)C(C)=C1C3(C)C)[C@]1(OC(C)=O)CO[C@@H]1C[C@@H]2O` [PACLITAXEL], the IC50 in experiment [3] was determined as 5.2 µM. The result in experiment [4] was Active. The Activity in experiment [5] and in experiment [6] was 7% in each case. For the same molecule, in experiment [1], the inhibition was 85%.

Take `OCC1(O)OC[C@@H](O)[C@@H](O)[C@@H]1O` (stereo partly drawn): in experiment [1], the inhibition stood at 0%. Besides, the Activity in experiment [7] amounted to 5%.

In experiment [2], `CC(=O)O[C@H]1C(=O)[C@@]2(C)[C@H]([C@H](OC(=O)c3ccccc3)[C@]3(O)C[C@H](OC(=O)[C@H](O)[C@@H](NC(=O)CCC4=[N+]5C(C=C4)Cc4ccc(/C=C/c6ccccc6)n4[B-]5(F)F)c4ccccc4)C(C)=C1C3(C)C)[C@]1(OC(C)=O)CO[C@@H]1C[C@@H]2O` (stereo partly drawn) returned an Activity of 46%.

Consider `CC[C@@]1([C@@H]2O[C@@H]([C@H]3O[C@@](O)(CO)[C@H](C)C[C@@H]3C)C[C@@H]2C)CC[C@H]([C@]2(C)CC[C@]3(C[C@H](O)[C@@H](C)[C@@H]([C@@H](C)[C@@H](OC)[C@H](C)C(=O)O)O3)O2)O1`, for which the inhibition in experiment [1] worked out at 38%.

For the molecule `N[C@@H](CCCc1c(CC[C@H](N)C(=O)O)c[n+](CCCC[C@H](N)C(=O)O)cc1CC[C@H](N)C(=O)O)C(=O)[O-]`, in experiment [1], the inhibition turned out to be 25%.

Turning to `CC(=O)O[C@H]1C(=O)[C@@]2(C)[C@H]([C@H](OC(=O)c3ccccc3)[C@]3(O)C[C@H](OC(=O)[C@H](O)[C@@H](NC(=O)CCC4=[N+]5C(C=C4)Cc4c(C)cc(C)n4[B-]5(F)F)c4ccccc4)C(C)=C1C3(C)C)[C@]1(OC(C)=O)CO[C@@H]1C[C@@H]2O` (stereo partly drawn), in experiment [2], the Activity was 22%.

Source of the values: ChEMBL document CHEMBL2321786, “Paclitaxel is an inhibitor and its boron dipyrromethene derivative is a fluorescent recognition agent for botulinum neurotoxin subtype A” (J Med Chem, 2013).
